Our source for the inhibition and Ki values is ChEMBL document CHEMBL3244066, “Inhibition of histidine decarboxylase. Derivatives of histidine” (J Med Chem, 1977).

Each structure is given as a SMILES string. Peptide text beside a SMILES is read from it.

The first assay addresses T1, Histidine decarboxylase (Rattus norvegicus) (UniProt P16453).
T1 sequence (whole entry): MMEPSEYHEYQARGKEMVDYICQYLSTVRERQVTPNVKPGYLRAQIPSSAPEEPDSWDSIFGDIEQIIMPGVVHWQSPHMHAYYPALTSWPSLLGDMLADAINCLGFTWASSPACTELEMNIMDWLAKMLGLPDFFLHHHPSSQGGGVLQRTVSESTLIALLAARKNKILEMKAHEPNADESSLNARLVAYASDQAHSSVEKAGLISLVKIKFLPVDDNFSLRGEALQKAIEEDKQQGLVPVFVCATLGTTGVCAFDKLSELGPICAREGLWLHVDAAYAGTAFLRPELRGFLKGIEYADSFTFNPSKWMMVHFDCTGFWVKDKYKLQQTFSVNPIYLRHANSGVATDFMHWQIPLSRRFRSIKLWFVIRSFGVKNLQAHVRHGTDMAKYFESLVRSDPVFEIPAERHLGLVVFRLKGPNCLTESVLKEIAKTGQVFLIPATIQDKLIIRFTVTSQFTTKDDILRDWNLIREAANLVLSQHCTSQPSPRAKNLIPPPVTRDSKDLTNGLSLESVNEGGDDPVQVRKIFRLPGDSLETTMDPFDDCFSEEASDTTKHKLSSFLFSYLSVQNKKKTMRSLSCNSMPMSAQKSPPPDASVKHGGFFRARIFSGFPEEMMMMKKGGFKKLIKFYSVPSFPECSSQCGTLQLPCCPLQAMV
In words: Inhibition of histidine decarboxylase in Sprague-Dawley rat stomach assessed as decrease in 14CO2 production using L-histidine-carboxyl-14C as substrate at 0.32 mM by scintillation counting analysis. An outline of the steps: (§1)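 Enzyme from rat stomach: homogenized in 0.1 M K phosphate–0.1 mM pyridoxal phosphate, pH 6.9, at 0–4 °C. Then 39 000g and 100 000g spins and a 20–45% ammonium sulfate cut. Assayed in triplicate with 0.05 M K phosphate, pH 6.9, 0.03 mM PLP and 0.24 mM L-histidine-carboxyl-14C (final) for 30 min at 37 °C. Inhibitors were fresh in water, generally 0.1 mM. HCl-released 14CO2 was trapped on Hyamine paper for 1 h and counted. % inhibition was taken after blank subtraction.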
As usually defined, the inhibition is the change of the read-out against control, counted positive when it falls. Consider `C[C@](N)(Cc1c[nH]cn1)C(=O)O`, for which the inhibition was determined as 50%.

The target in another assay is T1, Histidine decarboxylase (Rattus norvegicus). In words: Inhibition of histidine decarboxylase in Sprague-Dawley rat stomach assessed as decrease in 14CO2 production using L-histidine-carboxyl-14C as substrate at 0.10 mM by scintillation counting analysis. An outline of the steps: as §1
As for `COC(=O)CCc1c[nH]cn1`, the inhibition was determined as 10%. Still for that read-out and setting: the result for `COC(=O)[C@@H](N)Cc1nc[nH]c1[N+](=O)[O-]` reads 3%; that for `C[C@](N)(Cc1c[nH]cn1)C(=O)O`, 19%; that for `C[n+]1c[nH]cc1C[C@H](N)C(=O)O`, 0%. On the same count and under the same terms, the result for `Cn1cnc(C[C@H](N)C(=O)O)c1` reads 0%; that for `N[C@@H](Cc1cnc[nH]1)C(=O)NO`, 14%; that for `N[C@@H](Cc1nc[nH]c1[N+](=O)[O-])C(=O)O`, 0%.

In the case of `N[C@@H](Cc1c[nH]cn1)C(=O)NCC(=O)O` (H-His-Gly-OH), the inhibition was determined as 0%.

Turning to `CCCC(Cc1c[nH]cn1)(C(=O)OC)[N+](=O)[O-]` (racemic), the inhibition came to 32%. Regarding `CCCC(N)(Cc1c[nH]cn1)C(=O)OC` (racemic), the inhibition came to 2%. Same read-out and setting: to `CCCCC(Cc1c[nH]cn1)(C(=O)OC)[N+](=O)[O-]` (racemic) belongs 24%. On the same count and under the same terms, the result for `CCCCC(N)(Cc1c[nH]cn1)C(=O)O` (racemic) reads 3%. The same measure, in the same setting: the result for `CCCCC(N)(Cc1c[nH]cn1)C(=O)OC` (racemic) reads 0%. Turning to `CCCCOC(=O)C(N)Cc1c[nH]cn1` (racemic), the inhibition worked out at 62%. Same read-out and setting: to `CCCOC(=O)C(N)Cc1c[nH]cn1` (racemic) belongs 22%. As to `CCOC(=O)C(CC)(Cc1c[nH]cn1)[N+](=O)[O-]` (racemic), the inhibition stood at 5%. With `CCOC(=O)C(Cc1c[nH]cn1)(c1ccccc1)[N+](=O)[O-]` (racemic), the inhibition came out at 22%. On the same count and under the same terms, the result for `CCOC(=O)C(N)(CC)Cc1c[nH]cn1` (racemic) reads 13%; that for `CNC(=O)C(N)Cc1c[nH]cn1` (racemic), 0%. Still for that read-out and setting: the result for `COC(=O)C(C)(Cc1c[nH]cn1)[N+](=O)[O-]` (racemic) reads 25%; that for `COC(=O)C(C)(N)Cc1c[nH]cn1` (racemic), 3%. Still for that read-out and setting: to `Cc1nc(CC(N)C(=O)O)c[nH]1` (racemic) belongs 0%; to `O=C(O)C(Br)Cc1cnc[nH]1` (racemic), 13%.

Another assay shares this target. In words: Inhibition of histidine decarboxylase in Sprague-Dawley rat stomach assessed as decrease in 14CO2 production using L-histidine-carboxyl-14C as substrate at 0.50 mM by scintillation counting analysis. An outline of the steps: as §1
For the compound `CC(=O)N[C@@H](Cc1c[nH]cn1)C(=O)O`, the inhibition is 0%.

The next assay has the same target. Kind of assay: Inhibition of histidine decarboxylase in Sprague-Dawley rat stomach assessed as decrease in 14CO2 production using L-histidine-carboxyl-14C as substrate at 0.004 mM by scintillation counting analysis. An outline of the steps: as §1
As to `COC(=O)[C@@H](N)Cc1c[nH]cn1`, the inhibition came to 50%.

For the next assay the target is unchanged. In words: Inhibition of histidine decarboxylase in Sprague-Dawley rat stomach assessed as decrease in 14CO2 production using L-histidine-carboxyl-14C as substrate at 0.13 mM by scintillation counting analysis. An outline of the steps: as §1
In the case of `O=C(O)CCc1c[nH]cn1`, the inhibition turned out to be 9%.

Take `O=C(O)[C@@H](O)Cc1c[nH]cn1`: the inhibition amounted to 0%.

The target is the same in another assay. In words: Inhibition of histidine decarboxylase in Sprague-Dawley rat stomach assessed as decrease in 14CO2 production using L-histidine-carboxyl-14C as substrate at 0.012 mM by scintillation counting analysis. An outline of the steps:
as §1
Take `CCOC(=O)[C@@H](N)Cc1c[nH]cn1`: the inhibition was 50%.

Another assay deals with T2, Histidine decarboxylase (Rattus norvegicus, UniProt P16453).
T2 sequence (P16453 whole entry): T1 sequence (whole entry)
Kind of assay: Inhibition of histidine decarboxylase in Sprague-Dawley rat stomach assessed as decrease in 14CO2 production using L-histidine-carboxyl-14C as substrate by Dixon plot analysis. An outline of the steps:
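Ki from a Dixon plot of reciprocal activity versus inhibitor concentration. Used the ammonium sulfate–fractionated rat stomach extract, 0.24 mM L-histidine-carboxyl-14C, 0.03 mM PLP, pH 6.9 phosphate, 30 min at 37 °C, and Hyamine trapping of 14CO2 with scintillation counting. Inhibitor was run in duplicate at four concentrations from 1 to 50 μM.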
One may read the Ki as a measure of affinity in units of concentration, obtained from inhibition or displacement. On to `COC(=O)[C@@H](N)Cc1c[nH]cn1`, for which the Ki was found to be 1.8 µM.
